Reference: ChEMBL document CHEMBL1140866, “New pyrazoline bearing 4(3H)-quinazolinone inhibitors of monoamine oxidase: synthesis, biological evaluation, and structural determinants of MAO-A and MAO-B selectivity” (Bioorg Med Chem, 2009)

Key:
[1] = target: T1, Amine oxidase [flavin-containing] B (Rattus norvegicus, UniProt P19643); test: Inhibition of MAO-B in rat liver homogenate after 60 mins by Lineweaver-Burke plot; type: tissue-based; conditions: for Activity: rat, 1 h, TDE = time-dependent effect
T1 sequence (P19643 whole entry): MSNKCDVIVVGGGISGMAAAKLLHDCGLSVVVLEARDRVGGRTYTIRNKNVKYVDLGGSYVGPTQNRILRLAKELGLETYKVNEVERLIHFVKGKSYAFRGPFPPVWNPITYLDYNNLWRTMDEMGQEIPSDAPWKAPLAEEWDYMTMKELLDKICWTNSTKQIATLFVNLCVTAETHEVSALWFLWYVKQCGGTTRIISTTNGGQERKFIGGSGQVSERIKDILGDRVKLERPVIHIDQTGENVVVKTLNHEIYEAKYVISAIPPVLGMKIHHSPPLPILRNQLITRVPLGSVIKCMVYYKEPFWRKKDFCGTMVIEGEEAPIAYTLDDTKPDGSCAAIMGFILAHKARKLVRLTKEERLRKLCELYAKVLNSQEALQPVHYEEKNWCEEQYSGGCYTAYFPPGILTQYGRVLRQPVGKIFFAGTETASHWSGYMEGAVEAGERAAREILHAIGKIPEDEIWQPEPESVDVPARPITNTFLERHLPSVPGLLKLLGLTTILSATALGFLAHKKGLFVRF

[2] = target: T2, Amine oxidase [flavin-containing] A (Rattus norvegicus, UniProt P21396); test: Inhibition of MAO-A in rat liver homogenate after 60 mins by Lineweaver-Burke plot; type: tissue-based; conditions: for Activity: rat, 1 h, TDE = time-dependent effect
T2 sequence (P21396 whole entry): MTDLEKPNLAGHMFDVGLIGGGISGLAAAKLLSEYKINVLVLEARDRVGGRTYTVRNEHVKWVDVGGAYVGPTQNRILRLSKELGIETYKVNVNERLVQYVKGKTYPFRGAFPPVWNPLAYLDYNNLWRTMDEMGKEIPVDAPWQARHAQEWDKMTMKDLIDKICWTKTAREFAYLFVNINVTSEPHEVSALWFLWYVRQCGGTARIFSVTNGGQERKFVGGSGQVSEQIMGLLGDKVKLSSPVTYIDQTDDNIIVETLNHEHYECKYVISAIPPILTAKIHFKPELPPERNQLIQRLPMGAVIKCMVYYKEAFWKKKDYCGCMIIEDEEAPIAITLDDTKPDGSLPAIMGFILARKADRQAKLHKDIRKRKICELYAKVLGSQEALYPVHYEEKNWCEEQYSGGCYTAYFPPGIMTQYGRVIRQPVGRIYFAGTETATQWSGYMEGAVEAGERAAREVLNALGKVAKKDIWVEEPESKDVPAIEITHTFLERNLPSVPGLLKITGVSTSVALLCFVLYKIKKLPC

[3] = target: T1, Amine oxidase [flavin-containing] B; test: Inhibition of MAO-B in rat liver homogenate after 60 mins by residual activity plot; type: tissue-based
[4] = target: T2, Amine oxidase [flavin-containing] A; test: Inhibition of MAO-A in rat liver homogenate after 60 mins by residual activity plot; type: tissue-based
Mus musculus [5] = test: Anxiolytic activity in albino mouse assessed as time spent on closed arm at 100 mg/kg, ip by plus-maze test; type: functional; set-up: unit not given here; conditions: route intraperitoneal
Procedure, shortened: (§1)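 Mice given compounds i.p. at 100 mg/kg in DMSO/water (1:4), about 0.1 mL, 1 h before testing; controls got 0.1 mL vehicle; n = 7–8. Housed eight per cage, 20 ± 2 °C, 12 h light/dark. Each animal did the plus-maze first, then forced swim.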

Mus musculus [6] = test: Anxiolytic activity in albino mouse assessed as total number of entries into arms at 100 mg/kg, ip by plus-maze test; type: functional; conditions: route intraperitoneal; procedure, shortened: as §1
Mus musculus [7] = test: Antidepressant activity in albino mouse assessed as immobility time at 100 mg/kg, ip by forced swim test; type: functional; conditions: route intraperitoneal; procedure, shortened: as §1

SMILES	Ki [1] [µM]	Ki [2] [µM]	Activity [1]	IC50 [3] [µM]	IC50 [4] [µM]	Activity [2]	Activity (Mus musculus [5])	arm entries (Mus musculus [6]) [entries]	Activity (Mus musculus [7]) [%]
C#CCN(C)Cc1ccccc1 [PARGYLINE]	3.36	8.5							
Cn1c(=S)[nH]c2ccccc2c1=O	78.3	30.2	tde	120	3.42	tde			
Cn1c(N2N=C(c3ccccc3)CC2c2ccc(Br)cc2)nc2ccccc2c1=O (stereo not drawn)	10.6	1.17	tde	485	1.68	tde	230	3.25	65.12
Cc1ccc(C2=NN(c3nc4ccccc4c(=O)n3C)C(c3cccs3)C2)cc1 (stereo not drawn)	90.7	130	tde	70.8	415	tde	188.14	5.14	74.14
Cn1c(N2N=C(c3ccccc3)CC2c2ccccc2)nc2ccccc2c1=O (stereo not drawn)	25.2	9.9	tde	410	9.46	tde	222.27	4.37	27
Cn1c(N2N=C(c3ccccc3)CC2c2ccc(Cl)cc2)nc2ccccc2c1=O (stereo not drawn)	18.4	2.7	tde	416	3.7	tde	154.75	4.12	42.37
COc1ccc(C2=NN(c3nc4ccccc4c(=O)n3C)C(c3cccs3)C2)cc1 (stereo not drawn)	16.3	25.3	tde	15.2	440	tde	248.5	5.13	61.13
Cn1c(NN)nc2ccccc2c1=O	18.6	25.2	tde	21.2	37.4	tde			

More lines, main results first:

Ki [1] [µM]	Ki [2] [µM]	Activity [1]	IC50 [3] [µM]	IC50 [4] [µM]	Activity [2]	SMILES	Activity (Mus musculus [5])	arm entries (Mus musculus [6]) [entries]	Activity (Mus musculus [7]) [%]
65.1	90.7	tde	470	68	tde	COc1ccc(/C=C/C(=N/Nc2nc3ccccc3c(=O)n2C)c2ccccc2)cc1OC	209.63	5.63	130.57
30.6	80.1	tde	429	29	tde	CCOc1ccc(/C=C/C(=N/Nc2nc3ccccc3c(=O)n2C)c2ccccc2)cc1	218.88	5.75	90.23
0.16	5.1	tde	1.15	468	tde	Cn1c(N/N=C(/C=C/c2cccc(Cl)c2)c2ccccc2)nc2ccccc2c1=O	246.87	3.15	54.57
69.1	28.2	tde	416	28	tde	Cn1c(N/N=C(/C=C/c2cccs2)c2ccc(Cl)cc2)nc2ccccc2c1=O	162.17	8.5	50.39
188	190	tde	419	33.2	tde	Cc1ccc(C(/C=C/c2cccs2)=N\Nc2nc3ccccc3c(=O)n2C)cc1	204.71	5.57	65.57
64.6	30.2	tde	470	30.5	tde	Cc1ccc(/C=C/C(=N/Nc2nc3ccccc3c(=O)n2C)c2ccccc2)cc1	216.12	6.37	79.25
